Screening results deposited in PubChem by The Scripps Research Institute Molecular Screening Center.
CHO parental Ca: signal in parental CHO cells, OX1R antagonist counter-screen | parental CHO-K1, ATP-induced calcium, Fluo-8 fluorescence | inhibition, % at 5.6 µM | 330,000 compounds, 0.63% hits | AID 463079;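 active = inhibition above that plate's mean sample inhibition plus 3 SD, cut at about 26% in these data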;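 note: 0% = ATP-challenged DMSO wells and 100% = DMSO wells without ATP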
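Test system: untransfected parental CHO cell line; also added: ATP stimulus; dosing: 5.6 µM, single dose; signal: calcium-sensitive Fluo-8 fluorescence; measure: percent inhibition of ATP-evoked calcium rise, normalized to controls; benchmarks: low control ATP plus DMSO, high control DMSO only; replication: one well per compound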
OX1R antag-1: human HCRTR1 antagonism; O43613; CHO/OX1R cells, Fluo-8 calcium fluorescence, orexin A; inhibition, % at 5 µM; 330,000 compounds, 0.43% hits; AID 434989;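 active = inhibition above its plate's threshold, mean inhibition of all tested compounds on the plate plus 3 SD, cut at about 37% in these data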;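 note: 0% = orexin A challenge wells and 100% = SB-334867-A antagonist wells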
TAAR1 antag: human TAAR1 antagonism; Q96RJ0; CHO RD-HGA16 TAAR1, Fluo-8 calcium fluorescence, antagonist; inhibition, % at 3 µM; 360,000 compounds, 1.5% hits; AID 624466;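 active = inhibition above a per-plate cutoff, the mean inhibition of test compounds on that plate plus 3 SD, cut at about 49% in these data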;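 note: 0% = DMSO plus EC80 beta-PEA response and 100% = DMSO alone without agonist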
Target sequence (Q96RJ0 whole entry, looked up): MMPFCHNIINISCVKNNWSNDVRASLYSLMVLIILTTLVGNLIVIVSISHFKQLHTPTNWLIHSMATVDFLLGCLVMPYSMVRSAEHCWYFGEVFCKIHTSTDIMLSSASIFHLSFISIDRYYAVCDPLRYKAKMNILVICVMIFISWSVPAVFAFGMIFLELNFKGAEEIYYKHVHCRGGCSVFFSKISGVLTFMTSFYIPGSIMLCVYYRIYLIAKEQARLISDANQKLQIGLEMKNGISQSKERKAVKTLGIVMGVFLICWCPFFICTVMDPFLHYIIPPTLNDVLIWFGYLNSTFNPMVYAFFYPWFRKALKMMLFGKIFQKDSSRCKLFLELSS
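Test system – hTAAR1-expressing CHO RD-HGA16 cells, Gα16-coupled · Reagent – β-PEA at EC80 concentration, post-compound challenge · Compound dosing – 3 µM, single point · Timing – 140 s kinetic read after compound, 140 s after agonist · Detection – Fluo-8 intracellular calcium dye fluorescence, real-time kinetic reads · Control set – DMSO and EC80 PEA controls · Repeats – n of 1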
GalR3 antagonist: blocks the human galanin receptor 3; O60755; HEK293 GalR3-CNG cAMP membrane potential fluorescence; galR3 body fused to GalR1 C-terminus; inhibition, % at 3 µM; 360,000 compounds, 0.44% hits;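 active = inhibition above the screen-wide average plus 3 SD, cut at about 13% in these data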;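 note: forskolin and galanin both at EC90 stimulate the cells; cAMP rise reported by CNG channel membrane potential dye signal; 0% = forskolin plus galanin with DMSO and 100% = forskolin alone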
Target sequence (O60755 1-299 limits assumed): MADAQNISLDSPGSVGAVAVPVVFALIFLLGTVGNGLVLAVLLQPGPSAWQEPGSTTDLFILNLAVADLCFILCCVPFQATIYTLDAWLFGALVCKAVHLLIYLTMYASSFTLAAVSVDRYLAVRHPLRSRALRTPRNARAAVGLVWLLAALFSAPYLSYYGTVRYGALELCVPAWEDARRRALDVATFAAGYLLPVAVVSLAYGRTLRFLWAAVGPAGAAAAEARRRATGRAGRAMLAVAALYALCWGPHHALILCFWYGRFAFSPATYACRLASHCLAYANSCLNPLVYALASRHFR
OX1R antag-2: antagonists of human orexin 1 receptor (OX1R) | O43613 | OX1R-expressing cells, FRET antagonist read-out | inhibition, % at 6.6 µM | 330,000 compounds, 1.8% hits; in the data active = inhibition mostly above about 38%, no sharp cut-off; inactive = mostly below about 40%;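 note: 0% = agonist challenge alone and 100% = reference antagonist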
TAAR1 agonist: human TAAR1 agonism; Q96RJ0; CHO RD-HGA16 TAAR1, Fluo-8 calcium fluorescence; vehicle wells 0%, saturating PEA agonist 100%; activation, % at 3 µM; 360,000 compounds, 0.99% hits; AID 624467;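 active = activation above the mean activation of all test compounds in the run plus 3 SD, cut at about 38% in these data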
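Assay system – CHO-derived RD-HGA16 cells with stable Gα16 and human TAAR1 · Compound dosing – one-point dosing at 3 µM (nominal) · Incubation – 17-24 h seeding, 75 min 37 °C dye, 30 min RT · Measured by – kinetic Fluo-8 calcium fluorescence · Control set – DMSO vehicle as 0%, PEA at EC100 as 100% · Repeats – single well for each compound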
nonsel antag count: nonselective antagonist in TAAR1 antagonist counter-screen | shares compounds with TAAR1 antag | counterscreen cell line, calcium fluorescence, antagonist mode | inhibition, % at 3 µM | 2,400 compounds, 77% hits; in the data active = inhibition above about 22%;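 note: CHO-Ga16 host cells stimulated with ATP at an EC80 level; 0% = agonist EC80 plus vehicle and 100% = vehicle without agonist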
TAAR1 antag conf: confirmation of human TAAR1 antagonists. 2,400 compounds, 40% hits. inhibition, % at 3 µM. TAAR1-expressing cells, fluorescence antagonist read-out. shares compounds with TAAR1 antag; in the data active = inhibition above about 49%;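 note: CHO-Ga16 host cells challenged with agonist PEA near its EC80; 0% = agonist at EC80 plus vehicle and 100% = vehicle with no agonist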
Ga16 nonsel ag: nonselective Ga16 agonism, counter-screen; shares compounds with TAAR1 antag; Ga16-expressing cells, calcium fluorescence, agonist counterscreen; activation, % at 3 µM; 2,400 compounds, 18% hits; AID 651953; in the data active = activation above about 12%;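 note: 0% = vehicle wells and 100% = saturating stimulus response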
TAAR1 ag counter: activates human TAAR1 in antagonist counter-screen; shares compounds with TAAR1 antag; activation, % at 3 µM; 2,400 compounds, 2% hits; hTAAR1 cell line, fluorescence activation, agonist mode; in the data active = activation above about 37%;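 note: CHO cells stably expressing TAAR1 with calcium dye readout; 0% = DMSO vehicle and 100% = full agonist response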
Starred values were filed as active, the others as inactive; · = no result given. In the library only some 4.3% were active in any assay of this set; here they are far more common.

SMILES	CHO parental Ca	OX1R antag-1	TAAR1 antag	GalR3 antagonist	OX1R antag-2	TAAR1 agonist	nonsel antag count	TAAR1 antag conf	Ga16 nonsel ag	TAAR1 ag counter
COc1ccccc1CNc1nc(NCc2cccs2)nc2ccsc12	·	·	76*	-9	·	35	62*	80*	34*	49*
COc1cccc(-c2cc(C(=O)N3CCN(S(=O)(=O)c4ccc(Br)cc4)CC3)[nH]n2)c1	-8	-21	44	3	8	7	·	·	·	·
N=C1/C(=C\c2ccc(-c3ccc(C(=O)O)cc3)o2)C(=O)N=C2SC=C(c3ccccc3)N12	·	·	54*	-2	·	23	45*	63*	16*	14
CCc1ccc(OCCNC(=O)c2ccccc2SCc2ccc(F)cc2)cc1	8	-33	54*	0	8	15	26*	36	3	2
O=C(CCc1ccccc1)NCCSCc1c(F)cccc1Cl	-17	-28	2	1	27	0	·	·	·	·
O=C(N/N=C/c1ccccn1)c1[nH]c2ccc([N+](=O)[O-])cc2c1-c1ccccc1	-32	-21	50*	-8	38	9	18	51*	12*	22
CCC(=O)Nc1cccc(-c2nnc(-c3cccc(NC(=O)CC)c3)o2)c1	-7	9	56*	-1	7	21	22*	43	7	9
COc1ccc(-c2cc(C(=O)N(C)CC(=O)Nc3cccc(F)c3)c3ccccc3n2)cc1OC	·	·	76*	-7	·	15	44*	61*	11	8
CSCc1cc(C(=O)NCCN2CCOCC2)c(N)s1	·	·	-15	-5	·	2	·	·	·	·
Cc1ccc(OCC(=O)N2CCc3ccccc3C2)cc1C	·	·	-25	-5	·	19	·	·	·	·
O=[N+]([O-])c1ccc2c(c1)nc1n2CCN(c2ccccc2)C1	-7	-14	1	3	17	-1	·	·	·	·
Cc1ccccc1C(=O)N1CCN(c2ccc(NC(=O)c3ccc4c(c3)OCO4)cc2)CC1	-8	-23	53*	-7	11	12	27*	45	9	8
Cc1cc(NC(=O)COC(=O)c2oc3c(ccc4ccccc43)c2C)no1	-6	-7	-1	0	10	3	·	·	·	·
S=C(NCCCN1CCN(CCCNC(=S)NC2CCCCC2)CC1)NC1CCCCC1	·	·	-3	-6	·	1	·	·	·	·
C[C@H](CO)N1C[C@H](C)[C@@H](CN(C)C(=O)Nc2ccc3c(c2)OCO3)Oc2c(NC(=O)Nc3ccccc3)cccc2C1=O	-13	-16	58*	-1	-1	7	26*	41	3	4
CCOC(=O)c1ccc(NC(=O)C2CCCN(S(=O)(=O)c3ccc(F)cc3)C2)cc1 (stereo not drawn)	9	8	67*	0	9	20	39*	62*	13*	14
COc1ccc(NC(=O)c2cccc(N3C(=O)C4C5C=CC(C6CC56)C4C3=O)c2)cc1 (stereo not drawn)	-15	-8	63*	-5	18	12	35*	54*	13*	10
O=C1Nc2ccccc2/C1=C\C(=O)c1ccccc1	5	4	20	-10	15	12	·	·	·	·
O=C(C1=C[C@@H](c2ccc(C(F)(F)F)cc2)C[C@@H](OCc2ccc(CO)cc2)O1)N1CCN(Cc2ccc3c(c2)OCO3)CC1	-18	-12	55*	-3	16	10	32*	34	4	4
O=C(c1ccccc1)N1CCN(c2ncccn2)CC1	-2	-23	-26	-3	-7	2	·	·	·	·
COc1ccc(/C=N/Nc2ccc([N+](=O)[O-])cc2)cc1Cn1cc([N+](=O)[O-])cn1	-10	-2	55*	1	35	10	26*	28	6	4
O=C(Nc1cccc(NC(=O)c2cncc(Br)c2)c1)c1cncc(Br)c1	-10	-7	67*	-12	9	33	29*	52*	17*	15
CCCCN(C)C(=O)C(Cc1ccccc1)NS(=O)(=O)c1ccc2c(c1)c(=O)n(C)c(=O)n2C (stereo not drawn)	-11	-12	67*	2	9	22	31*	46	11	13
CN1C(=O)CSc2ccc(NC(=O)Nc3ccccn3)cc21	-20	-10	70*	1	16	16	21	49*	8	7
Cc1cc(=O)[nH]c(-c2ccccc2)n1	-9	-27	-2	1	1	2	·	·	·	·
SMILES	CHO parental Ca	OX1R antag-1	TAAR1 antag	GalR3 antagonist	OX1R antag-2	TAAR1 agonist	nonsel antag count	TAAR1 antag conf	Ga16 nonsel ag	TAAR1 ag counter
COc1ccc(C(=O)CC2(O)C(=O)N(CN3CCOCC3)c3ccc(Br)cc32)cc1 (stereo not drawn)	·	·	-3	-7	·	4	·	·	·	·
COc1ccccc1CCn1cnc(-c2ccccc2)c1CC(C)C	·	·	56*	-6	·	7	41*	49*	12*	26
CCN(CC)c1ccc(C(=O)NNC(=O)C2CCN(c3ncnc4sc(C)c(C)c34)CC2)cc1	·	·	56*	-6	·	8	26*	35	8	15
CC(C)(C)OC(=O)N1CCC(C(=O)Nc2cccc(C(=O)NCCCCc3ccccc3)c2)CC1	·	·	66*	-3	·	16	37*	44	13*	12
NC(=O)c1ncn([C@@H]2O[C@H](C(=O)N3CCCN(Cc4ccccc4F)CC3)[C@@H](O)[C@H]2O)n1	·	·	-22	-3	·	2	·	·	·	·
CCN(CC)c1ccc(S(=O)(=O)N2CCOCC2)cc1NC(=O)COC(=O)/C=C/c1ccccc1	·	·	70*	-10	·	17	31*	48	7	5
COc1ccc(NC(=O)c2cc(C3CCCCN3C(=O)C3CCCCC3)on2)c(C)c1 (stereo not drawn)	·	·	-36	-6	·	12	·	·	·	·
O=C(Nc1cccc(S(=O)(=O)N2CCCCC2)c1)c1ccccc1NS(=O)(=O)c1ccc(F)cc1	-3	15	13	-5	50	7	·	·	·	·
N#Cc1ccccc1S(=O)(=O)N1CCN(C(=O)[C@H](Cc2ccccc2)NC(=O)c2ccco2)CC1	-11	-17	-8	-6	4	2	·	·	·	·
O=C(N/N=C/c1ccc([N+](=O)[O-])cc1)c1cc2ccccc2o1	-11	-5	-20	-7	19	1	·	·	·	·
COc1ccc(NC(=O)CSc2cn[nH]n2)cc1OC	-5	-23	0	-10	13	2	·	·	·	·
